Measurements gathered from unrelated publications.
Protocols differ between the studies behind these lines.
Target: Serine/threonine-protein kinase ULK2 (ULK2, Homo sapiens, UniProt Q8IYT8)
Sequence (Q8IYT8 1-1036, as in one of the studies): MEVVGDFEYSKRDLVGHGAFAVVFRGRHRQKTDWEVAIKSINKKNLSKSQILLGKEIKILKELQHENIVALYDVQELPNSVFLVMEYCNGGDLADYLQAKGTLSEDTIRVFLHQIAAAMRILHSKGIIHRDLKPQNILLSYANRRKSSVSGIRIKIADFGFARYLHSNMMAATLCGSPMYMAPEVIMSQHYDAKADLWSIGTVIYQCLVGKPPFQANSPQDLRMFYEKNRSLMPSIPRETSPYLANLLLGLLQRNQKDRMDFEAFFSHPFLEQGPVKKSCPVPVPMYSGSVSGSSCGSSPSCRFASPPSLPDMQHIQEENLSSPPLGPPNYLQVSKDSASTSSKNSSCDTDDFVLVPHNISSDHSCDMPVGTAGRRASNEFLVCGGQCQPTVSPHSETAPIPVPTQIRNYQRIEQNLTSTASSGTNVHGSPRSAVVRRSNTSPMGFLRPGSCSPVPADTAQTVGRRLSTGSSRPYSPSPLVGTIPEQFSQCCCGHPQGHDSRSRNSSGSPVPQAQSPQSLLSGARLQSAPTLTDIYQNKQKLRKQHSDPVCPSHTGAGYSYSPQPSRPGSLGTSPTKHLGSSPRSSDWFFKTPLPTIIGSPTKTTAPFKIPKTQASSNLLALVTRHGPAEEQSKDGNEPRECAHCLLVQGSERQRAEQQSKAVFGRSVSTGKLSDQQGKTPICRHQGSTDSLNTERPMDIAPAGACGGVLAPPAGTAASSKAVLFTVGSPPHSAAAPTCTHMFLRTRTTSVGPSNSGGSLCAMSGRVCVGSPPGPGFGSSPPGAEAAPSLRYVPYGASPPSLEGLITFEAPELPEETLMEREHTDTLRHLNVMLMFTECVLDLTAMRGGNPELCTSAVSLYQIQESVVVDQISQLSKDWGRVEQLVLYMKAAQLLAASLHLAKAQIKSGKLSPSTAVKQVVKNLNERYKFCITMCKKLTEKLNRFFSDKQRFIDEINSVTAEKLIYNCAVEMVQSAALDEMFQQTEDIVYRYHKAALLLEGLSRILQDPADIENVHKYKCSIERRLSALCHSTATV

The remaining binding of `CCCCC(=O)Nc1ccc(-c2ccc3ncn(CCC)c(=O)c3c2)cn1` is reported as 100% (binding, competition with immobilised ligand; 0.5 µM).
For `COc1ccc2oc(-c3ccc4nc(N)oc4c3)c/c(=N\c3ccccc3NC(=O)CCN)c2c1`, the remaining binding was 106% (binding; 1 µM).
The inhibition of `C=CC(=O)N1CCC([C@@H]2CCNc3c(C(N)=O)c(-c4ccc(Oc5ccccc5)cc4)nn32)CC1` is reported as 8% (enzyme activity, inhibitor; 1 µM).
With `N#Cc1ccc(NC(=O)Nc2ccccc2)cc1` the remaining binding was 86% (cell-free assay, competition with immobilised ligand; 25 µM).
For `CN1CCN(C(=O)c2ccc(NC(=O)Nc3ccc(N(C)c4ccnc(Nc5ccc(CS(C)(=O)=O)cc5)n4)cc3)cc2)CC1`, the remaining binding was 78% (binding; 1 µM).
`C=CC(=O)N1CCC[C@@H](n2nc(-c3ccc(Oc4ccccc4)cc3)c3c(N)ncnc32)C1` gave an inhibition of 13% (enzyme activity, inhibitor; 1 µM).
`C#Cc1cc(-c2cc(Nc3nc(N[C@@H](C)c4ccc(F)cn4)ncc3Cl)n[nH]2)ccc1C=O` gave an inhibition of 5.21% (enzyme activity, inhibitor; 0.2 µM).
`Cc1ccc(NC(=O)c2ccnc(C(F)(F)F)c2)cc1-c1cc(OCCO)nc(N2CCOCC2)c1` has a remaining binding of 100% (binding; 1 µM).
